{"data": "Experimental data collected from several papers", "note": "Protocols differ between the studies behind these lines."}
{"SMILES": "NCC(=O)Nc1ccc(-n2nc(C(F)(F)F)cc2-c2ccc3c(ccc4ccccc43)c2)cc1", "system": "mouse, plasma", "setting": "oral, 80 mg/kg, single dose", "endpoint": "Tmax", "value": "600 min"}
{"SMILES": "Cc1ccccc1C(=O)NN=Cc1ccc(O)c(Br)c1", "system": "mouse, plasma", "setting": "intraperitoneal, 1.6 mg/kg", "endpoint": "Tmax", "value": "30 min"}
{"SMILES": "N#Cc1cc(NC(=O)[C@H]2c3ccccc3C(=O)N(CC(F)(F)F)[C@@H]2c2cccnc2)ccc1F", "assay": "general toxicity", "system": "beagle dog", "setting": "oral, multiple doses", "endpoint": "NOAEL", "value": "30 mg/kg"}
{"SMILES": "CC[C@H](C)[C@H](NC(=O)[C@H](CC(C)C)NC(=O)[C@H](Cc1c[nH]c2ccccc12)NC(=O)[C@H](CCC(N)=O)NC(=O)[C@@H](NC(=O)[C@H](Cc1ccccc1)NC(=O)[C@H](C)NC(=O)[C@H](CCCCNC(=O)COCCOCCNC(=O)COCCOCCNC(=O)CC[C@H](NC(=O)CCCCCCCCCCCCCCCCCCC(=O)O)C(=O)O)NC(=O)[C@H](CCC(N)=O)NC(=O)[C@H](C)NC(=O)[C@@H](NC(=O)[C@H](CCCCN)NC(=O)[C@H](CC(=O)O)NC(=O)[C@H](CC(C)C)NC(=O)C(C)(C)NC(=O)[C@@H](NC(=O)[C@H](CO)NC(=O)[C@H](Cc1ccc(O)cc1)NC(=O)[C@H](CC(=O)O)NC(=O)[C@H](CO)NC(=O)[C@@H](NC(=O)[C@H](Cc1ccccc1)NC(=O)[C@@H](NC(=O)CNC(=O)[C@H](CCC(=O)O)NC(=O)C(C)(C)NC(=O)[C@@H](N)Cc1ccc(O)cc1)[C@@H](C)O)[C@@H](C)O)[C@@H](C)CC)[C@@H](C)CC)C(C)C)C(=O)N[C@@H](C)C(=O)NCC(=O)NCC(=O)N1CCC[C@H]1C(=O)N[C@@H](CO)C(=O)N[C@@H](CO)C(=O)NCC(=O)N[C@@H](C)C(=O)N1CCC[C@H]1C(=O)N1CCC[C@H]1C(=O)N1CCC[C@H]1C(=O)N[C@@H](CO)C(N)=O", "system": "human, plasma", "setting": "subcutaneous, 5 mg, patients", "endpoint": "Cmax", "value": "379 ng/mL"}
{"SMILES": "COc1ccc2[nH]cc(CCNc3nccc(Nc4cccc5c4ccn5C)n3)c2c1", "system": "mouse, plasma", "setting": "intravenous, 9.5 mg/kg", "endpoint": "Tmax", "value": "4.8 min"}
{"SMILES": "N=C(N)NCCC[C@@H](NC(=O)[C@@H](N)Cc1ccccc1)C(=O)N[C@@H](Cc1ccccc1)C(=O)N[C@@H](CCCCN)C(N)=O", "system": "human, plasma", "setting": "subcutaneous, 15 mg, patients", "endpoint": "Cmax", "value": "886 ng/mL"}
{"SMILES": "C[C@]12CC[C@H](O)CC1=CC[C@@H]1[C@@H]2CC[C@]2(C)C(n3cnc4ccccc43)=CC[C@@H]12.Cl", "system": "mouse, plasma", "setting": "oral, 10 mg/kg", "endpoint": "Tmax", "value": "25.2 min"}
{"SMILES": "CC(=C/C=C/C(C)=C/C(=O)O)/C=C1\\CCCc2ccccc21", "system": "human, plasma", "setting": "oral, 10 mg, single dose, fasted, healthy volunteers", "endpoint": "Cmax", "value": "55.9 ng/mL"}
{"SMILES": "N=c1c2c(-c3ccccc3)c(-c3ccccc3)n(Cc3ccccc3)c2ncn1[C@H]1CC[C@H](O)CC1", "system": "male cynomolgus monkey, plasma", "setting": "intravenous, 0.5 mg/kg, single dose", "endpoint": "Vd", "value": "1.5 L/kg"}
{"SMILES": "C[C@]12CC[C@H](n3ccnc3)CC1=CC[C@@H]1[C@@H]2CC[C@]2(C)C(n3cnc4ccccc43)=CC[C@@H]12.Cl", "system": "male CD-1 mouse, plasma", "setting": "oral, 10 mg/kg", "endpoint": "Tmax", "value": "800 min"}
{"SMILES": "COc1cc2c(c(OC)c1OC)-c1ccc(OC)c(=O)cc1[C@@H](NC(C)=O)CC2", "system": "Caco-2", "endpoint": "efflux ratio", "value": 24.5}
{"SMILES": "c1cc([C@H]2CC[C@]3(CC2)OO[C@]2(O3)C3CC4CC(C3)CC2C4)ccc1OCCN1CCOCC1", "system": "human, plasma", "setting": "oral, 200 mg, patients", "endpoint": "Cmax", "value": "339 ng/mL"}
